Among the data in ChEMBL document CHEMBL4024769, “Synthesis and Investigation of Photophysical and Biological Properties of Novel S-Containing Bacteriopurpurinimides” (J Med Chem, 2017) are inhibition in vivo, CC50 and Activity values, retold here.

Type in all cases: functional
The nature of assay [1]: Phototoxicity against mouse S37 cells implanted in F1 mouse assessed as tumor growth inhibition at 2.5 mg/kg, iv preincubated for 15 mins with subsequent 150 J/cm2 irradiation measured on day 8 post irradiation relative to control. The note with it: S37, light or radiation study, read-out: TGI. Put shortly: (§1)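 S37 sarcoma mice treated on day 7 of tumor growth with compound iv; tumors 140–160 mm3 beforehand, droperidol 0.25 mg ip as anesthetic. LED irradiation at 800 ± 21 nm, 100 mW/cm2, 150 J/cm2, given 15 or 30 min after dosing. Controls got iv 0.9% NaCl. Volume = d1×d2×d3×0.52; TGI = […]×100%.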

The nature of assay [2]: Phototoxicity against mouse S37 cells implanted in F1 mouse assessed as tumor growth inhibition at 5 mg/kg, iv preincubated for 15 mins with subsequent 150 J/cm2 irradiation measured on day 11 post irradiation relative to control. The note with it: S37, light or radiation study, read-out: TGI. Put shortly:
as §1

Assay [3] is described as follows: Phototoxicity against mouse S37 cells assessed as cell growth inhibition preincubated for 4 hrs with subsequent 10 J/cm2 irradiation followed by incubation in absence of compound for 24 hrs by MTT assay. The note with it: S37, light or radiation study. Summed up: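 S37 cells treated with 0.05–28 μM compound added 24 h after plating. After 0.25–6 h incubation, cells were irradiated with a halogen lamp through a KS-19 filter (720 nm) at 21.0 ± 1.0 mW/cm2, 10 J/cm2, with or without removing the compound. MTT read 24 h later; 50% growth inhibition taken as the value, mean of three tests.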

A short description of assay [4]: Phototoxicity against mouse S37 cells implanted in F1 mouse assessed as tumor growth inhibition at 5 mg/kg, iv preincubated for 30 mins with subsequent 150 J/cm2 irradiation measured on day 11 post irradiation relative to control. The following applies: S37, light or radiation study, read-out: TGI. Summed up:
as §1

Assay [5] in a line: Phototoxicity against mouse S37 cells implanted in F1 mouse assessed as tumor growth inhibition at 5 mg/kg, iv preincubated for 30 mins with subsequent 150 J/cm2 irradiation measured on day 15 post irradiation relative to control. The note with it: S37, light or radiation study, read-out: TGI. Put shortly: as §1
The nature of assay [6]: Phototoxicity against rat Sarcoma M1 cells implanted in rat assessed as tumor volume at 2.5 mg/kg, ip administered as single dose on day 11 after inoculation followed by 300 J/cm2 irradiation after 2.5 to 3 hrs measured on day 1 post photodynamic therapy (reference value: 1.22 +/- 0.18 mm3). Summed up: (§2)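 Rats with M1 sarcoma implanted subcutaneously in the left thigh were randomized on day 10, 25 per group. Single ip dose of 2.5 mg/kg on day 11; laser irradiation 2.5–3 h later at 810 nm, 0.51 W/cm2, 300 J/cm2, 10 min over a 1.5 cm field. Five rats sampled per time point for H&E histology, PCNA immunohistochemistry (1:200) and tumor volume. Untreated controls; Student's test, p < 0.05.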

A short description of assay [7]: Phototoxicity against rat Sarcoma M1 cells implanted in rat assessed as volume of PCNA-positive cells in tumor parenchyma at 2.5 mg/kg, ip administered as single dose on day 11 after inoculation followed by 300 J/cm2 irradiation after 2.5 to 3 hrs measured on day 1 post photodynamic therapy (reference value: 71 +/- 3 %). Summed up: as §2
Assay [8] in a line: Phototoxicity against rat Sarcoma M1 cells implanted in rat assessed as mitotic index at 2.5 mg/kg, ip administered as single dose on day 11 after inoculation followed by 300 J/cm2 irradiation after 2.5 to 3 hrs measured on day 1 post photodynamic therapy (reference value: 1.9 +/- 0.2 %). Summed up: as §2
Assay [9] is described as follows: Phototoxicity against rat Sarcoma M1 cells implanted in rat assessed as volume of tumor necrotic zones at 2.5 mg/kg, ip administered as single dose on day 11 after inoculation followed by 300 J/cm2 irradiation after 2.5 to 3 hrs measured on day 3 post photodynamic therapy (reference value: 30 +/- 4%). Put shortly: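 Rat M1 sarcoma was implanted subcutaneously in the left thigh, with randomisation on day 10. A single 2.5 mg/kg ip dose was given on day 11, then 810 nm laser (0.51 W/cm2, 300 J/cm2, 10 min) after 2.5−3 h. Tumours were sectioned on days 1, 3 and 12 after PDT (controls days 12, 14, 23), five animals per point. Parenchyma and necrotic zone volumes were estimated on hematoxylin and eosin staining.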

The nature of assay [10]: Phototoxicity against rat Sarcoma M1 cells implanted in rat assessed as mitotic index at 2.5 mg/kg, ip administered as single dose on day 11 after inoculation followed by 300 J/cm2 irradiation after 2.5 to 3 hrs measured on day 12 post photodynamic therapy (reference value: 1.9 +/- 0.2%). Summed up: as §2

For the molecule `CCCO/N=C(\C)c1c(C)c2cc3nc(c4c5[nH]c(cc6nc(cc1[nH]2)[C@H](C)[C@H]6CC)c(C)c5C(=O)N(OCCC)C4=O)[C@@H](CCC(=O)OC)[C@@H]3C`, in [1], the inhibition in vivo at 2.5 mg/kg was 100%. Besides, the inhibition in vivo at 5 mg/kg in assay [2] came to 100%.

On to `CCCO/N=C(\C)c1c(C)c2cc3nc(c4c5[nH]c(cc6nc(cc1[nH]2)[C@@H](C)[C@@H]6CC)c(C)c5C(=O)N(OCCC)C4=O)[C@H](CCC(=O)NCCSSCCNC(=O)CC[C@@H]1c2nc(cc4[nH]c(cc5nc(cc6[nH]c7c2C(=O)N(OCCC)C(=O)c7c6C)[C@H](CC)[C@H]5C)c(/C(C)=N/OCCC)c4C)[C@H]1C)[C@H]3C`, for which, in assay [3], the CC50 was 50 nM. In addition, the inhibition in vivo at 5 mg/kg in assay [4] and in [5] was 100% throughout. Further, the Activity in [6] was 1.13 mm3; in [7], 26%; in assay [8], 1.2%; in assay [9], 77%; in assay [10] it was 1.78%.

By CC50 is commonly meant the concentration giving 50% cytotoxicity.
